Only a sample is shown.
Apaf-1 act: human Apaf-1 activation; activity change, negative = activation, % at 20 µM; 330,000 compounds, 0.31% hits; Apaf-1 apoptosome caspase-3 activation, DEVD-Rh110 fluorescence; stronger effect = lower value; O14727;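 active = activity change at or below -40% at 20 µM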
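Schedule: 30 min preincubation, 50 min reaction, room temperature / System: biochemical Apaf-1 apoptosome reconstitution / Medium: 20 mM HEPES pH 7.5 with CHAPS, BSA / Evaluation: Caspase-3 cleavage activity downstream of Apaf-1 activation / Detection: Caspase-3-released Rh110 fluorescence, 540 nm emission, 480 nm excitation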
Rh110 interf act: interferes with Rh110 fluorescence, flagging false Apaf-1 activators. shares compounds with Apaf-1 act. fluorescence interference (activity change), % at 20 µM, hits read low. 980 tested, under 10 active. Rh110 fluorescence interference, quenched caspase reaction, Ex480/Em540;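 active = mean activity change at or below -40% when tested at 20 µM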
Apaf-1 act conf: Apaf-1 (human) activation, single-dose confirmed | AID 504617 | reconstituted apoptosome caspase-3 activity, DEVD-Rh110 fluorescence; stronger effect = lower value | 980 compounds, 5% hits | activity change, negative = activation, % at 20 µM | shares compounds with Apaf-1 act;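 active = mean activity change at or below -40%, meaning activation of 40% or more, at 20 µM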
Numbers without * were called inactive.

Results for CC(C)(C)C(=O)NC1=NN(c2c(Cl)cc(Cl)cc2Cl)C(=O)C1 ?
Apaf-1 act: 68

How did N#Cc1ccc(C23CC4(C2)[C@H](CN(CC2CCCCC2)[C@@H]4c2ccccc2)C3c2ccc(C(F)(F)F)cc2)cc1 (some centres undefined) do in these assays?
Apaf-1 act: 42

What do the screens show for `O=C(CCN1CCOCC1)N1CCCC(Nc2ccc(F)cc2)C1` (centres undefined)?
Apaf-1 act: -56*; Rh110 interf act: 3; Apaf-1 act conf: 5

How did CCN(CC(=O)Nc1ccccc1OC)C(=O)CN1C(=O)NC(C)(c2ccccc2)C1=O (centres undefined) do in these assays?
Apaf-1 act: 49

What do the screens show for `Cc1cc(C)c(S(=O)(=O)/N=C2\C=C(NS(=O)(=O)c3ccccc3)C(=O)c3ccccc32)c(C)c1`?
Apaf-1 act: 64

Results for CC(C)(C)c1ccc(OCCOc2ccc(C(C)(C)C)cc2NC=O)c(NC=O)c1 ?
Apaf-1 act: 41

How did COc1ccccc1NS(=O)(=O)c1cccc(C(=O)N2CCN(C/C=C/c3ccccc3)CC2)c1 do in these assays?
Apaf-1 act: 46

Results for CCOc1cc(CNc2ccc(N(C)C)cc2)cc(Br)c1OCC(=O)NC(C)(C)C ?
Apaf-1 act: 44

What do the screens show for `NNc1nc2c(Cl)c(Cl)ccc2s1`?
Apaf-1 act: -59*; Rh110 interf act: 0; Apaf-1 act conf: 10

How did S=C(Nc1ccc2nsnc2c1)N1CCCC1 do in these assays?
Apaf-1 act: 98

What do the screens show for `Cc1nn(-c2ccccc2)c(N2CCCC2)c1/C=C1\N=C(c2ccc(OC(C)C)cc2)OC1=O`?
Apaf-1 act: 52

How did Cc1ccccc1NC1=C/C(=N\S(=O)(=O)c2ccc(C(=O)O)cc2)c2ccccc2C1=O do in these assays?
Apaf-1 act: 97

How did CC(=O)c1c(-c2ccccc2)c2cc(Cl)ccc2[nH]c1=O do in these assays?
Apaf-1 act: -49*; Rh110 interf act: -2; Apaf-1 act conf: 8

Results for Cc1ccc(S(=O)(=O)N2CCN(C(=O)CCOc3cc(C)ccc3C)CC2)cc1 ?
Apaf-1 act: 40

Results for CSc1ccccc1NC(=O)COc1ccc2c(c1)OCO2 ?
Apaf-1 act: 45

How did CC(C)=CCc1c(O)c(CC=C(C)C)c2c(c1O)C(=O)CC(c1ccc(O)cc1)O2 (centres undefined) do in these assays?
Apaf-1 act: -150*; Rh110 interf act: 16; Apaf-1 act conf: 23

Results for OC(CNC1CCCc2ccccc21)COc1ccc2ccccc2c1 (centres undefined) ?
Apaf-1 act: 47

Results for C[C@]12CC[C@@H]3c4ccc(OS(=O)(=O)O)cc4CC[C@H]3[C@@H]1CCC2=O ?
Apaf-1 act: 6

What do the screens show for `CC(=O)Nc1ccc(NC(=O)C2CCCN2C(=O)Nc2ccc(F)cc2)cc1` (centres undefined)?
Apaf-1 act: -208*; Rh110 interf act: 4; Apaf-1 act conf: 15

Results for CCSc1nsc(NC(=O)Nc2ccc(F)cc2F)n1 ?
Apaf-1 act: -95*; Rh110 interf act: 6; Apaf-1 act conf: 16

How did O=C(NCc1ccccn1)c1ccc2c(=O)n3nc(Nc4ccccc4)sc3nc2c1 do in these assays?
Apaf-1 act: -43*; Rh110 interf act: -4; Apaf-1 act conf: -38

How did CCc1ccc2nc(NC(=O)CSCc3c(C)noc3C)sc2c1 do in these assays?
Apaf-1 act: 46

What do the screens show for `O=C(NC(Cc1ccccc1)C(=O)NCc1ccccn1)c1ccco1` (centres undefined)?
Apaf-1 act: -187*; Rh110 interf act: 0; Apaf-1 act conf: 6

What do the screens show for `O=C(NNC(=S)Nc1ccc(Cl)cc1)c1ccccc1`?
Apaf-1 act: -66*; Rh110 interf act: -3; Apaf-1 act conf: 5

How did C[n+]1ccccc1/C=N/O do in these assays?
Apaf-1 act: 0

What do the screens show for `COc1ccccc1N(/N=C1\Sc2ccccc2C1=O)C(C)=O`?
Apaf-1 act: 83

Results for COc1ccc(CCN2C(=O)c3[nH]nc(-c4ccccc4O)c3C2c2cccc(Cl)c2)cc1 (centres undefined) ?
Apaf-1 act: 41

How did Cc1ccsc1C(=O)OCC(=O)Nc1c(C)n(C)n(-c2ccccc2)c1=O do in these assays?
Apaf-1 act: -77*; Rh110 interf act: 3; Apaf-1 act conf: 9

How did C=CCn1c(SCC(=O)NCCc2ccccc2)nnc1C1CC1 do in these assays?
Apaf-1 act: 42

Results for O=c1[nH]c(=O)n(C2CCCCCC2)c(O)c1C=NCc1ccc(F)cc1 ?
Apaf-1 act: 40

What do the screens show for `COc1ccccc1N=Nc1ccc(O)c2ncccc12`?
Apaf-1 act: 90

What do the screens show for `Fc1ccccc1NC(=S)Nc1cccc2cnccc12`?
Apaf-1 act: 97

What do the screens show for `CCOC(=O)N1CCN(S(=O)(=O)c2ccc(C(=O)N(CCCN(C)C)c3nc4ccc(CC)cc4s3)cc2)CC1`?
Apaf-1 act: 55

What do the screens show for `COC(CNC(=S)Nc1ccc([N+](=O)[O-])cc1)OC`?
Apaf-1 act: -58*; Rh110 interf act: 8; Apaf-1 act conf: 3

What do the screens show for `O=C(Nc1cccc(C(F)(F)F)c1)c1ccc2nc(-c3ccco3)c(-c3ccco3)nc2c1`?
Apaf-1 act: 66

How did OC(c1ccccc1)c1cccnc1 (centres undefined) do in these assays?
Apaf-1 act: -54*; Rh110 interf act: -7; Apaf-1 act conf: 9

How did C#CCOCCOCCOCCNc1nc(N2CCN(C(=O)CCCCCCCCCCNC(=O)[C@@H](CCSC)n3cc(CCO)nn3)CC2)nc(N2CCN(C(=O)CCCCCCCCCCNC(=O)[C@H](CCCN=C(N)N)n3cc(C[C@@H](C)CC)nn3)CC2)n1 do in these assays?
Apaf-1 act: 62

What do the screens show for `CN1CCN(CCCN2c3ccccc3Sc3ccc(C(F)(F)F)cc32)CC1`?
Apaf-1 act: 54

What do the screens show for `CCOc1ccccc1N1CSC2=C(C#N)C(c3c(OC)ccc4ccccc34)CC(=O)N2C1` (centres undefined)?
Apaf-1 act: 41

What do the screens show for `Oc1ccc(C=Nc2cccc3ncccc23)c(O)c1`?
Apaf-1 act: 87

How did CCOC(=O)N=Nc1c2ccccc2c2nc3no[nH]c3nc12 do in these assays?
Apaf-1 act: 88

What do the screens show for `C=CCc1cccc(/C=N/NC(=O)CNc2cccc3ccccc23)c1O`?
Apaf-1 act: 96

What do the screens show for `O=C1NCCCC2c3cc(O)c4ccccc4c3OC12N1CCCCC1` (centres undefined)?
Apaf-1 act: 93

How did CN(CC(=O)NCc1ccccc1)CC(=O)Nc1ccc(Cl)c(C(F)(F)F)c1 do in these assays?
Apaf-1 act: 53

What do the screens show for `CCCCN1CC[C@H]2C=CC[C@@H](C(=O)N3CCOCC3)[C@H]2C1=O`?
Apaf-1 act: -437*
